TAAR1 ag: human TAAR1 agonism; Q96RJ0; CHO RD-HGA16 TAAR1, Fluo-8 calcium fluorescence; vehicle wells 0%, saturating PEA agonist 100%; activation, % at 3 µM; 0.99% of 360,000 active; AID 624467;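 active means activation above the mean activation of all test compounds in the run plus 3 SD, cut at about 38% in these data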
Target sequence (Q96RJ0 whole entry, looked up): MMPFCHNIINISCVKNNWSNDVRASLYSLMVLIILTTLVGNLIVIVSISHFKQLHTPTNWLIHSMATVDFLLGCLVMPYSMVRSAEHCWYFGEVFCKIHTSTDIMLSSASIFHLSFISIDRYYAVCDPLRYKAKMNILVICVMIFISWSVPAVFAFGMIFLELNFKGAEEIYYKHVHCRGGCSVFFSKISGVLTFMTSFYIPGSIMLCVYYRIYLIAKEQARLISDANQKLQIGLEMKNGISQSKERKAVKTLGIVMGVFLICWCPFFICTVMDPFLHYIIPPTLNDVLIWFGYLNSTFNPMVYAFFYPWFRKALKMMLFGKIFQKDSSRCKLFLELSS
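Test system: RD-HGA16 (CHO) cells co-expressing Gα16 and hTAAR1 | Doses: Single dose, 3 µM | Schedule: 17-24 h seeding, 75 min 37 °C dye, 30 min RT | Evaluation: % activation from peak over basal fluorescence ratio, DMSO-to-PEA scaled | Technique: Kinetic Fluo-8 calcium fluorescence | Benchmarks: Low control DMSO, high control PEA (EC100)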
CHO parental Ca: counter-screen for OX1R antagonists: effect in parental CHO cells; parental CHO-K1, ATP-induced calcium, Fluo-8 fluorescence; inhibition, % at 5.6 µM; 0.63% of 330,000 active; AID 463079;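 active means inhibition above that plate's mean sample inhibition plus 3 SD, cut at about 26% in these data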;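 further: 0% = ATP-challenged DMSO wells and 100% = DMSO wells without ATP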
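Test system: parental CHO cells; detection: calcium-sensitive Fluo-8 fluorescence; evaluation: percent inhibition of calcium signal; also added: ATP as calcium-mobilizing challenge; repeats: one well per compound; control set: ATP-challenged DMSO wells low, unchallenged DMSO wells high; compound: single nominal dose of 5.6 µM per compound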
OX1R antag-1: blocks the human orexin 1 receptor | inhibition, % at 6.6 µM | AID 485270 | OX1R-expressing cells, FRET antagonist read-out | 1.8% of 330,000 active; in the data active means inhibition mostly above about 38%, no sharp cut-off; inactive means mostly below about 40%;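 further: 0% = agonist challenge alone and 100% = reference antagonist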
GPR7 antagonist: human neuropeptides B/W receptor 1 antagonism; P48145; GPR7-expressing cells, fluorescence antagonist assay; inhibition, % at 4.4 µM; 1.1% of 290,000 active; in the data active means inhibition above about 16%, passing the limit was not always enough;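 further: cells stimulated with the agonist NPW; 0% = agonist with vehicle and 100% = vehicle without agonist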
Target sequence (P48145 whole entry, looked up): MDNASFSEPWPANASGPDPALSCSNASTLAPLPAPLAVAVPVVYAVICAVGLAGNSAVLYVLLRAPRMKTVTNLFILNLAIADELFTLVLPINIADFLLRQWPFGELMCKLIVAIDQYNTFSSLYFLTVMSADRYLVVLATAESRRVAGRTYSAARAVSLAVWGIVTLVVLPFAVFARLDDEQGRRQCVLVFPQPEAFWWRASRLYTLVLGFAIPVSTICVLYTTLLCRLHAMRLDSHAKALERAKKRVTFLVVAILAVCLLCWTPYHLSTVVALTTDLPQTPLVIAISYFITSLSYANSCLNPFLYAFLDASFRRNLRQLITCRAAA
TAAR1 antagonist: human TAAR1 antagonism; Q96RJ0; CHO RD-HGA16 TAAR1, Fluo-8 calcium fluorescence, antagonist; inhibition, % at 3 µM; 1.5% of 360,000 active; AID 624466;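 active means inhibition above a per-plate cutoff, the mean inhibition of test compounds on that plate plus 3 SD, cut at about 49% in these data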;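 further: 0% = DMSO plus EC80 beta-PEA response and 100% = DMSO alone without agonist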
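System: RD-HGA16 CHO cells with stable hTAAR1 and Gα16 | Probe or stimulus: EC80 β-phenethylamine stimulus | Dosing: 3 µM, single point | Times: Dye loading 75 min at 37 °C, then 30 min room temperature | Measured by: Fluo-8 calcium-sensitive fluorescence | Read-out basis: % inhibition of agonist calcium response | Replicates: n of 1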
OX1R antag-2: antagonists of human orexin 1 receptor. O43613. CHO/OX1R cells, Fluo-8 calcium fluorescence, orexin A. inhibition, % at 5 µM. 0.43% of 330,000 active;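 active means inhibition above its plate's threshold, mean inhibition of all tested compounds on the plate plus 3 SD, cut at about 37% in these data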;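 further: 0% = orexin A challenge wells and 100% = SB-334867-A antagonist wells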
OX1R HTRF confirm: confirmation of human orexin 1 receptor antagonists, HTRF format | shares compounds with OX1R antag-1 | OX1R-expressing cells, HTRF antagonist assay | inhibition, % at 6.6 µM | 49% of 1,800 active | AID 492964; in the data active means inhibition above about 55%;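 further: CHO cells expressing OX1R stimulated with orexin A at about EC80; 0% = agonist challenge alone and 100% = reference antagonist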
CHO-K1 HTRF: signal in parental CHO-K1 cells, OX1R antagonist counter-screen; shares compounds with OX1R antag-1; inhibition, % at 6.6 µM; 48% of 1,800 active; HTRF counterscreen; in the data active means inhibition above about 17%;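 further: 0% = agonist challenge with vehicle and 100% = vehicle alone without agonist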
TAAR1 nonsel count: nonselective antagonist in TAAR1 antagonist counter-screen; shares compounds with TAAR1 antagonist; counterscreen cell line, calcium fluorescence, antagonist mode; inhibition, % at 3 µM; 77% of 2,400 active; AID 651780; in the data active means inhibition above about 22%;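 further: CHO-Ga16 host cells stimulated with ATP at an EC80 level; 0% = agonist EC80 plus vehicle and 100% = vehicle without agonist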
TAAR1 antag conf: confirmation of human TAAR1 antagonists | shares compounds with TAAR1 antagonist | TAAR1-expressing cells, fluorescence antagonist read-out | inhibition, % at 3 µM | 40% of 2,400 active; in the data active means inhibition above about 49%;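 further: CHO-Ga16 host cells challenged with agonist PEA near its EC80; 0% = agonist at EC80 plus vehicle and 100% = vehicle with no agonist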
Ga16 ag counter: counter-screen for TAAR1 antagonists: nonselective Ga16 agonists; Ga16-expressing cells, calcium fluorescence, agonist counterscreen; 18% of 2,400 active; AID 651953; activation, % at 3 µM; shares compounds with TAAR1 antagonist; in the data active means activation above about 12%;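 further: 0% = vehicle wells and 100% = saturating stimulus response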
TAAR1 ag counter: counter-screen for human TAAR1 antagonists: TAAR1 agonists | shares compounds with TAAR1 antagonist | hTAAR1 cell line, fluorescence activation, agonist mode | activation, % at 3 µM | 2% of 2,400 active; in the data active means activation above about 37%;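 further: CHO cells stably expressing TAAR1 with calcium dye readout; 0% = DMSO vehicle and 100% = full agonist response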
* = called active by the depositor; / = no result shown; + = active, no number. Hits are enriched below; roughly 4.5% of the tested compounds scored in any of these assays.

SMILES | TAAR1 ag | CHO parental Ca | OX1R antag-1 | GPR7 antagonist | TAAR1 antagonist | OX1R antag-2 | OX1R HTRF confirm | CHO-K1 HTRF | others
CCOC(=O)c1c(N)n(CCCOC(=O)c2ccco2)c2nc3ccccc3nc12 | 5 | -6 | 83* | -6 | 6 | -11 | 36 | 22*
Cn1c(=O)c2nncnc2n(C)c1=O | 2 | -4 | 125* | -10 | -13 | -12 | 45 | 75*
N[C@@H]1CCCC[C@H]1N.O=C(O)C(=O)O.[Pt] | / | -1 | 9 | / | / | -13 | / | /
CCN(CC)C(=O)c1ccc(NC(=O)c2cccc(C(F)(F)F)c2)cc1 | 1 | 8 | 31 | -9 | 19 | -21 | / | /
CNc1ccc2nc3ccccc3[n+](C)c2c1 | 3 | 6 | 94* | -8 | -12 | -8 | 66* | 145*
Cn1c(O)c(N=Nc2ccc(S(=O)(=O)N3CCOCC3)cc2)c(=O)n(C)c1=O | 2 | -10 | 86* | -1 | -4 | 3 | 50 | 74*
COc1ccc(CC2C(=O)NC(C)C(=O)N(C)C3C(=O)N(C)C(Cc4ccc(O)c(c4)Oc4ccc(cc4)C3O)C(=O)NC(C)C(=O)NC(C)C(=O)N2C)cc1 (stereo not given) | 1 | / | / | / | -10 | / | / | /
O=C1C(=O)c2cccc3cccc1c23 | 7 | -7 | 101* | 2 | -7 | -2 | 31 | 42*
CN1CCN(c2ccc([N+](=O)[O-])c3no[n+]([O-])c23)CC1 | 26 | 22 | 77* | 10 | 7 | 13 | 74* | 107*
O=C1C(=O)c2ccccc2-c2ccccc21 | 6 | -18 | 106* | 5 | -4 | 4 | 61* | 29*
CCn1nc(-c2ccccc2)nc2c(=O)n(C)c(=O)nc1-2 | / | -7 | + | -11 | / | -14 | 102* | 95*
N#CC(C#N)=NNc1ccc(S(N)(=O)=O)cc1 | -1 | -4 | 84* | -5 | -4 | -4 | 19 | -1
O=C(NC1CN2CCC1CC2)c1cc(Cl)c([N+](=O)[O-])c2nc[nH]c12 (stereo not given) | 2 | -13 | 130* | -6 | 6 | 1 | 49 | 83*
COc1cc2c(cc1OC)C1[C@H]3C(=CC[C@H]1OC2O)CCN3C (stereo not given in full) | 5 | -1 | 14 | / | -15 | 4 | / | /
O=C(O)CC1OCC=C2CN3CCC45c6ccccc6NC4C1C2CC35 (stereo not given) | 0 | -18 | 6 | -11 | 3 | -5 | / | /
Cc1cccc(OP(=O)(NCc2ccccc2)Oc2cccc(C)c2)c1 | 7 | 2 | 40 | 2 | 80* | -37 | / | / | TAAR1 nonsel count=34*;TAAR1 antag conf=78*;Ga16 ag counter=13*;TAAR1 ag counter=23
COC(=O)c1ccc(NC(=O)CSc2nc3ccc(N4C(=O)C5C6C=CC(C6)C5C4=O)cc3s2)cc1 (stereo not given) | 32 | 5 | 20 | 20 | 88* | -6 | / | / | TAAR1 nonsel count=41*;TAAR1 antag conf=65*;Ga16 ag counter=17*;TAAR1 ag counter=16
CCOC(=O)[C@]12Cc3ccccc3[C@H]1N(Cc1ccccc1)C(=O)c1cc(F)c(F)cc12 | -1 | / | / | / | -30 | / | / | /
COC(=O)C1=C(c2ccccc2OCc2ccccc2)C[C@@H]2CC[C@H]1N2C(=O)NCc1ccc(F)cc1 | 2 | -35 | 22 | / | 38 | 14 | / | /
C=CCCC1(CC)C(=O)NC(=S)NC1=O | 1 | / | / | / | -9 | / | / | /
O=[N+]([O-])c1ccc(N2CCCC2)c2ncccc12 | -3 | -15 | 51 | -4 | -29 | 4 | / | /
COC(=O)C1=C(c2ccc(F)cc2OCc2ccccc2)C[C@@H]2CC[C@H]1N2C(=O)NCc1ccc([N+](=O)[O-])cc1 | 6 | -29 | 9 | / | 58* | -9 | / | / | TAAR1 nonsel count=27*;TAAR1 antag conf=33;Ga16 ag counter=2;TAAR1 ag counter=-3
CC(=O)c1ccc2c(c1)C1C(Cl)C(Sc3ccccc3[N+](=O)[O-])CC1C(c1ccccc1[N+](=O)[O-])N2 (stereo not given) | 9 | 5 | 41 | 3 | 58* | 0 | / | / | TAAR1 nonsel count=34*;TAAR1 antag conf=46;Ga16 ag counter=7;TAAR1 ag counter=4
COc1ccc(C(c2nnnn2-c2ccc(OC)cc2)N2CCC(n3c(=O)[nH]c4ccccc43)CC2)cc1 (stereo not given) | 12 | / | / | / | 44 | / | / | /
Cc1cccc(NP(=O)(Oc2ccccc2)Oc2ccccc2)c1C | 5 | -2 | 17 | -4 | 73* | 4 | / | / | TAAR1 nonsel count=24*;TAAR1 antag conf=44;Ga16 ag counter=6;TAAR1 ag counter=3
SMILES | TAAR1 ag | CHO parental Ca | OX1R antag-1 | GPR7 antagonist | TAAR1 antagonist | OX1R antag-2 | OX1R HTRF confirm | CHO-K1 HTRF | others
Cc1cc(N2CCNC[C@H]2C)ccc1N1CC[C@H](O)C1 | 3 | / | / | / | -21 | / | / | /
CN(C)CCN(CC1CCCN(Cc2ccccc2F)C1)C(=O)Cc1c(F)cccc1F (stereo not given) | 0 | -24 | -1 | -9 | 3 | -41 | / | /
CN1CC=C2C(C#N)=C(N)C(C#N)(C#N)C(c3ccncc3)C2C1 (stereo not given) | / | 1 | 102* | -10 | / | -2 | 18 | 24*
O=C1NC(=O)N(c2ccc3c(c2)OCO3)C(=O)/C1=C/c1ccc(N2CCCC2)o1 | 5 | 2 | 92* | 4 | 9 | -2 | 46 | 75*
O=C1NCN(c2ccccc2)C12CCN(C(c1ccccc1)c1nnnn1Cc1ccccc1)CC2 (stereo not given) | 9 | / | / | / | 53* | / | / | / | TAAR1 nonsel count=20;TAAR1 antag conf=30;Ga16 ag counter=7;TAAR1 ag counter=3
CC(=O)c1ccc(NC(=O)N2C[C@H]3C[C@@H](C2)c2cccc(=O)n2C3)cc1 | 2 | -10 | 9 | 6 | -4 | 12 | / | /
COc1ccccc1OP(=O)(Nc1ccc(Br)cc1)Oc1ccccc1OC | 10 | -11 | 19 | 7 | 78* | 10 | / | / | TAAR1 nonsel count=30*;TAAR1 antag conf=56*;Ga16 ag counter=7;TAAR1 ag counter=7
COc1ccc(OC)c(N=Cc2c(O)[nH]c(=O)[nH]c2=O)c1 | 4 | -10 | 16 | 11 | 3 | -3 | / | /
CCOc1cc(CNCCc2c[nH]c3ccccc23)cc(Cl)c1OC | 18 | -17 | 105* | 1 | 21 | -37 | 17 | 3
Cc1c(N=Nc2c(O)[nH]c(=O)[nH]c2=O)c(=O)n(-c2ccccc2)n1C | -1 | -10 | 35 | -2 | 7 | 4 | / | /
C=CC[N+]1(C)CC[C@]23c4c5ccc(O)c4O[C@H]2C(=O)CC[C@@]3(O)[C@H]1C5 (stereo not given in full) | 0 | 1 | 4 | / | -18 | -1 | / | /
O=c1[nH]c2ccccc2n1C1CCN(C(CCc2ccccc2)c2nnnn2Cc2ccccc2)CC1 (stereo not given) | 16 | / | / | / | 55* | / | / | / | TAAR1 nonsel count=17;TAAR1 antag conf=42;Ga16 ag counter=7;TAAR1 ag counter=13
